IC50 data for eight compounds are collected here from ChEMBL document CHEMBL1131325, “Synthesis and antiviral evaluation of certain novel pyrazinoic acid C-nucleosides” (J Med Chem, 1998).

Each structure is given as a SMILES string. Bounds are passed on as bounds.

The subject of one test is KB. The experiment in a line: Cytotoxicity for the compound was determined by the inhibition of the growing KB cells. Type of test: functional, cell-based. Conditions: Homo sapiens. A digest of the protocol:
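KB cell growth was measured over two population doublings. Cells were plated at 3000–5000/well, cultured overnight, then compound was added in quadruplicate at 6–8 concentrations for 48 h at 37 °C in CO₂. Cells were fixed in 95% ethanol, stained with 0.1% crystal violet, eluted with 0.1 N HCl/ethanol and read at 570 nm. IC50 came from regression vs. log concentration. The positive control was 2-acetylpyridine thiosemicarbazone.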

Another test concerns Human alphaherpesvirus 1. The experiment in a line: Compound was evaluated for the antiviral activity by their capacity to inhibit the replication of HSV-1 virus. Format: functional, organism-based. The method in brief: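 HSV-1 (KOS strain) ELISA in BSC-1 cells, 10 000 cells/well in MEM(E) + 10% calf serum, after overnight culture at 37 °C. Drug was added in quadruplicate with 100 pfu/well virus and incubated 3 days at 37 °C. Detection used HRP-conjugated rabbit anti-HSV-1 with TMB substrate, read at 450/570 nm. IC50 came from regression of % absorbance reduction vs. log concentration. Acyclovir was the positive control.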

For another test, the system named is HFF. The experiment in a line: Cytotoxicity for the compound was determined in uninfected stationary human foreskin fibroblasts (HFF) cells. Type of test: functional, cell-based. A digest of the protocol:
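Stationary HFF monolayers not affected by virus in the HCMV plaque assay were examined microscopically for cytotoxicity. Visual scoring was done at the time of plaque enumeration, after 10–12 days at 37 °C. IC50 came from regression against log concentration.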

For the next test, the system named is Human betaherpesvirus 5. The experiment in a line: Compound was evaluated for antiviral activity by their capacity to inhibit replication of HCMV virus. Format: functional, organism-based. A digest of the protocol: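 Towne strain HCMV (plaque-purified isolate P₀) plaque reduction in HFF cells in 24-well dishes, ~100 pfu/cm² cell sheet. After adsorption, compound in growth medium was added at 4–8 concentrations in duplicate wells. Incubation was 10–12 days at 37 °C, then crystal violet fixation/staining and microscopic plaque counts. IC50 came from linear regression of % plaque reduction vs. log concentration. Ganciclovir served as positive control.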

As to `CCOc1nc(Cl)c(C(N)=O)nc1[C@@H]1O[C@H](CO)[C@@H](O)[C@H]1O`, the IC50 with KB, with Human alphaherpesvirus 1, with HFF and with Human betaherpesvirus 5 was over 100 µM throughout.

As for `CCOC(=O)c1nc([C@@H]2O[C@H](CO)[C@@H](O)[C@H]2O)c(NC)nc1Cl`, the IC50 in the test on KB, in the test on Human alphaherpesvirus 1, with HFF and in the test with Human betaherpesvirus 5 was over 100 µM in each case.

For `Nc1nc2c(ncn2COC(CO)CO)c(=O)[nH]1` [GANCICLOVIR], the IC50 was over 100 µM in the test on KB, 1.8 µM in the test with Human alphaherpesvirus 1 and over 100 µM with HFF.

Regarding `CCOC(=O)c1nc([C@@H]2O[C@H](CO)[C@@H](O)[C@H]2O)c(Cl)nc1Cl`, the IC50 was determined as 20 µM in the test with KB, 20 µM with Human alphaherpesvirus 1, 3.2 µM in the test with HFF and 3.2 µM in the test on Human betaherpesvirus 5.

As for `CCOC(=O)c1nc([C@@H]2O[C@H](CO)[C@@H](O)[C@H]2O)c(N)nc1Cl`, the IC50 with KB, with Human alphaherpesvirus 1, in the test with HFF and in the test with Human betaherpesvirus 5 was over 100 µM throughout.

As for `OC[C@H]1O[C@@H](c2ncc(Cl)nc2Cl)[C@H](O)[C@@H]1O`, the figures for the IC50 in the test on HFF and with Human betaherpesvirus 5 were over 100 µM and 70 µM, respectively.

On to `COc1nc(Cl)c(C(N)=O)nc1[C@@H]1O[C@H](CO)[C@@H](O)[C@H]1O`, for which the IC50 with KB, in the test with Human alphaherpesvirus 1, in the test on HFF and in the test on Human betaherpesvirus 5 was over 100 µM each time.

Turning to `NC(=O)c1nc([C@@H]2O[C@H](CO)[C@@H](O)[C@H]2O)c(N)nc1Cl`, the IC50 with KB, in the test on Human alphaherpesvirus 1, in the test on HFF and in the test on Human betaherpesvirus 5 was over 100 µM in each case.

One may read the IC50 as the point on the concentration scale where inhibition reaches its midpoint.
